# Laboratory results reported in ChEMBL document CHEMBL5120825, “The azulene scaffold from a medicinal chemist's perspective: Physicochemical and in vitro parameters relevant for drug discovery” (Eur J Med Chem, 2022).
# What was measured:
# Cytochrome P450 2D6 = Cytochrome P450 2D6 (Homo sapiens, UniProt P10635); assay: Inhibition of CYP2D6 in human liver microsomes using dextromethorphan as substrate preincubated with compound followed by NADPH addition by LC-MS/MS analysis; assay type: ADME, Microsome
# Cytochrome P450 2D6, sequence (P10635 whole entry): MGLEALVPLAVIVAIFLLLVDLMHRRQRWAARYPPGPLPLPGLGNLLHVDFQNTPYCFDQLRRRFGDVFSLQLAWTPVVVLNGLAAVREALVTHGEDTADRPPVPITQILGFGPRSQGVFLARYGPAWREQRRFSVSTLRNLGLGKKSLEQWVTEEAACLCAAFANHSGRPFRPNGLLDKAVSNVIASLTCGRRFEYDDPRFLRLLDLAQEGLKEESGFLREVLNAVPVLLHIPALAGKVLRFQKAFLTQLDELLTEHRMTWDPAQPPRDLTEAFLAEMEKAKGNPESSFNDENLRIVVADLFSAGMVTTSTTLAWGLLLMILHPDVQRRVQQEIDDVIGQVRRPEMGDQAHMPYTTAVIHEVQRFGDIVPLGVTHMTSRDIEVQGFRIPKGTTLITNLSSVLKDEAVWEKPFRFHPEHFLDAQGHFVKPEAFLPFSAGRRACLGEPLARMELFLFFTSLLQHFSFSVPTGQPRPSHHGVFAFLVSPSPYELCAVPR
# Cytochrome P450 3A4 = Cytochrome P450 3A4 (Homo sapiens, UniProt P08684); assay: Inhibition of CYP3A4 in human liver microsomes using midazolam as substrate preincubated with compound followed by NADPH addition by LC-MS/MS analysis; assay type: ADME, Microsome
# Cytochrome P450 3A4, sequence (P08684 whole entry): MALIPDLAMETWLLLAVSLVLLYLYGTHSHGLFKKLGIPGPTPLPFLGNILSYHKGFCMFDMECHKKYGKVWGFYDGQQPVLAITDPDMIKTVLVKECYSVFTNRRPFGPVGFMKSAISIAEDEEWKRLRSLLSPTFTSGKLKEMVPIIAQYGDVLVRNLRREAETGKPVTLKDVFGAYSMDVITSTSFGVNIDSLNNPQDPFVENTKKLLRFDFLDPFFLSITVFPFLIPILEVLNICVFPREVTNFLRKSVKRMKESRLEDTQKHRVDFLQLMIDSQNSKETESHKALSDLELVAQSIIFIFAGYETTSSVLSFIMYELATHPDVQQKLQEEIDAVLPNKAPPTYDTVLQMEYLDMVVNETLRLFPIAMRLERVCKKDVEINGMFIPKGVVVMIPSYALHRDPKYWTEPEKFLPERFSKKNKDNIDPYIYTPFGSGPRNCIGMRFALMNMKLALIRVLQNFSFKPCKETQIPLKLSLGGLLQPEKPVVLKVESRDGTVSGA
# Cytochrome P450 2C9 = Cytochrome P450 2C9 (Homo sapiens, UniProt P11712); assay: Inhibition of CYP2C9 in human liver microsomes using diclofenac as substrate preincubated with compound followed by NADPH addition by LC-MS/MS analysis; assay type: ADME, Microsome
# Cytochrome P450 2C9, sequence (P11712 whole entry): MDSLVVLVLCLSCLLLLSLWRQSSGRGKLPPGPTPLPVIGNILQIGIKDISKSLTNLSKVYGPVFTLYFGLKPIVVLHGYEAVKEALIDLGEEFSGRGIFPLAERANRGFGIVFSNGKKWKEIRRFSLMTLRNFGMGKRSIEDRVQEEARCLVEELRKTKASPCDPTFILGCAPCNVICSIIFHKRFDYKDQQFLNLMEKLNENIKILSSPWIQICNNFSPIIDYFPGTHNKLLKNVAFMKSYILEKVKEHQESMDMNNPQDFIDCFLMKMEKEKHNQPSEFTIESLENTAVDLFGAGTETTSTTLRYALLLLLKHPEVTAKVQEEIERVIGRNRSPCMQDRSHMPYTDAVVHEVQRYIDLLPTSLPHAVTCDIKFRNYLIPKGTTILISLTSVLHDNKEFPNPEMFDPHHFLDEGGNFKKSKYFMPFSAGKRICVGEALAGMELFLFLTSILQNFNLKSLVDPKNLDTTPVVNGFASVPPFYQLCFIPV
# Cytochrome P450 2C19 = Cytochrome P450 2C19 (Homo sapiens, UniProt P33261); assay: Inhibition of CYP2C19 in human liver microsomes using mephenytoin as substrate preincubated with compound followed by NADPH addition by LC-MS/MS analysis; assay type: ADME, Microsome
# Cytochrome P450 2C19, sequence (P33261 whole entry): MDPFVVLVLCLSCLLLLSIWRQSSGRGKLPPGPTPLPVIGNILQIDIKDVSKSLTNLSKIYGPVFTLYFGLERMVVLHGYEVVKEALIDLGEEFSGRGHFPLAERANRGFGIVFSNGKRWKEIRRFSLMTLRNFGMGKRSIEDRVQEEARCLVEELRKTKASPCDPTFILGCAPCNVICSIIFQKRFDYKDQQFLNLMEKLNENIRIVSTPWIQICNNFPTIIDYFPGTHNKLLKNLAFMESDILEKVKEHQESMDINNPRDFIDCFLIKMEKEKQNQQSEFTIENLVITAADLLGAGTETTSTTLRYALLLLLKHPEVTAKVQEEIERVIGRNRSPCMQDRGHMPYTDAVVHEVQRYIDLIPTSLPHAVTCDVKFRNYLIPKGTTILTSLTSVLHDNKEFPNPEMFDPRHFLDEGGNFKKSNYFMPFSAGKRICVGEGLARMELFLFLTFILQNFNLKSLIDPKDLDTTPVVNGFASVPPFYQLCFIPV
# Cytochrome P450 2C8 = biological target: T1, Cytochrome P450 2C8 (Homo sapiens, UniProt P10632); assay: Inhibition of CYP2C8 in human liver microsomes using amodiaquine as substrate preincubated with compound followed by NADPH addition by LC-MS/MS analysis; assay type: ADME, Microsome
# T1 sequence (P10632 whole entry): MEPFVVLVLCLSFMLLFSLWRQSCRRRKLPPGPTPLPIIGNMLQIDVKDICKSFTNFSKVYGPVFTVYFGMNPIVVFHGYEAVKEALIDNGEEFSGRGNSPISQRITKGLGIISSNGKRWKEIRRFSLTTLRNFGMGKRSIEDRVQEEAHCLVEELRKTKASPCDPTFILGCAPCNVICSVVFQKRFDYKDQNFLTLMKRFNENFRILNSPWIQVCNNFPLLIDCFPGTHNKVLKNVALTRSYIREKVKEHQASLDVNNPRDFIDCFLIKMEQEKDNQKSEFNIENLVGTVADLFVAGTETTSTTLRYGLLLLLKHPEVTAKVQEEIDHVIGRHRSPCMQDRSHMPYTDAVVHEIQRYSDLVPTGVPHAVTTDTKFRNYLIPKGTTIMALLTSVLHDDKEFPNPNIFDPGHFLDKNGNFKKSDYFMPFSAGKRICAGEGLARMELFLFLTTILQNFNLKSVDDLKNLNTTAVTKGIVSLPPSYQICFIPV
# [1] = Aqueous solubility of the compound at pH 2.2 incubated for 24 hrs under shaking condition by LC-UV analysis; assay type: physicochemical; conditions: aqueous medium
# How it was run: (§1)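 The highest concentration tested was 250 μM, so results are capped at that level. Values are reported in µg/ml.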
# [2] = Photostability of the compound assessed as compound degradation administered as aqueous solution irradiated with UV and measured after 24 hrs by HPLC analysis
# [3] = Metabolic stability in human liver microsomes assessed as hepatic blood flow at 1 uM preincubated with compound followed by NADPH addition by LC-MS/MS analysis; assay type: ADME, Microsome; conditions: read-out: QH
# [4] = Aqueous solubility of the compound at pH 6.8 incubated for 24 hrs under shaking condition by LC-UV analysis; assay type: physicochemical; conditions: aqueous medium; how it was run: as §1
# [5] = Lipophilicity, logP of the compound; assay type: physicochemical; conditions: octanol/water
# [6] = Permeability of the compound at pH 7.4 by PAMPA assay; assay type: ADME; conditions: read-out: permeability
# [7] = Octanol-water partition coefficient, logD of the compound at pH 2 by HPLC analysis; assay type: physicochemical
# [8] = Octanol-water partition coefficient, logD of the compound at pH 11 by HPLC analysis; assay type: physicochemical; conditions: read-out: logD
# [9] = Aqueous solubility of the compound at pH 4.5 incubated for 24 hrs under shaking condition by LC-UV analysis; assay type: physicochemical; conditions: aqueous medium; how it was run: as §1
# [10] = Stability of the compound at pH 7.4 assessed as half life measured after 24 hrs in presence of GSH by HPLC analysis; assay type: physicochemical; conditions: solution with GSH
# [11] = Photostability of the compound assessed as compound degradation administered as solid irradiated with sun light and measured after 7 days by HPLC analysis
# [12] = Photostability of the compound at pH 5.3 assessed as compound degradation administered as solution irradiated with sun light and measured after 7 days by HPLC analysis; assay type: physicochemical; conditions: time 7 day, read-out: Drug degradation
# How it was run: (§2)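 Compound in solution was kept for 7 days under "mild" light-stress conditions, with no pH adjustment. The pH listed for each compound is the solution's own intrinsic pH. Result is % degradation of parent.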
# [13] = Hydrolytic stability of the compound in aqueous buffer at pH 7.4 assessed as compound decomposition measured after 3 days by HPLC analysis; assay type: physicochemical; conditions: time 3 day, read-out: Drug degradation
# How it was run: (§3)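 Compound was held for 3 days at 40 °C in 0.1 M HCl in water or in aqueous buffer at pH 7.4. Dissolution was confirmed by eye, and decomposition is reported as % loss of parent.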
# [14] = Hydrolytic stability of the compound in aqueous HCl assessed as compound decomposition measured after 3 days by HPLC analysis; assay type: physicochemical; conditions: time 3 day, read-out: Drug degradation; how it was run: as §3
# [15] = Photostability of the compound at pH 7.1 assessed as compound degradation administered as solution irradiated with sun light and measured after 7 days by HPLC analysis; assay type: physicochemical; conditions: time 7 day, read-out: Drug degradation; how it was run: as §2
# [16] = Photostability of the compound at pH 5.8 assessed as compound degradation administered as solution irradiated with sun light and measured after 7 days by HPLC analysis; assay type: physicochemical; conditions: time 7 day, read-out: Drug degradation; how it was run: as §2
# [17] = Photostability of the compound at pH 4.1 assessed as compound degradation administered as solution irradiated with sun light and measured after 7 days by HPLC analysis; assay type: physicochemical; conditions: time 7 day, read-out: Drug degradation; how it was run: as §2
# [18] = Dissociation constant, pKa of the compound by dip probe absorption spectroscopy; assay type: physicochemical
# [19] = Photostability of the compound at pH 8.7 assessed as compound degradation administered as solution irradiated with sun light and measured after 7 days by HPLC analysis; assay type: physicochemical; conditions: time 7 day, read-out: Drug degradation; how it was run: as §2
# [20] = Cytotoxicity against human HepG2 cells assessed as cell growth inhibition incubated for 24 hrs by MTT assay; assay type: toxicity, cell-based
# How it was run: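 HepG2 human hepatoma cells were exposed to compound at concentrations up to 400 µM and viability was read by MTT. The result is given in µM.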
# [21] = Photostability of the compound at pH 8.6 assessed as compound degradation administered as solution irradiated with sun light and measured after 7 days by HPLC analysis; assay type: physicochemical; conditions: time 7 day, read-out: Drug degradation; how it was run: as §2
# [22] = Photostability of the compound at pH 4.0 assessed as compound degradation administered as solution irradiated with sun light and measured after 7 days by HPLC analysis; assay type: physicochemical; conditions: time 7 day, read-out: Drug degradation; how it was run: as §2
SMILES,IC50 (Cytochrome P450 2D6) [µM],IC50 (Cytochrome P450 3A4) [µM],IC50 (Cytochrome P450 2C9) [µM],IC50 (Cytochrome P450 2C19) [µM],IC50 (Cytochrome P450 2C8) [µM],solubility thermodynamic at 24 h [1] [µg/mL],hepatic extraction ratio at 1 µM [3],solubility thermodynamic at 24 h [4] [µg/mL],Papp [6] [×10⁻⁶ cm/s],logD [8],solubility thermodynamic at 24 h [9] [µg/mL],logP ([5]; read-out: logP),logD ([7]; read-out: logD),half-life [10] [days],degraded at 168 h [11] [%],also measured
O=C(O)c1ccc2ccc(C(=O)c3ccc(C(F)(F)F)cc3)c-2cc1,> 50,> 50,> 50,> 50,13,–,–,–,–,–,–,–,–,–,–,–
CN(C)C(=O)c1cccc2ccccc12,–,–,–,–,–,> 47,< 0.23,> 43,8.3,1.8,> 50,–,–,–,–,degraded at 24 h [2]: < 0.5%; logP [5]: 1.8; logD [7]: 2.2
COC(=O)c1ccc2ccc(C(=O)N(C)C)c-2cc1,–,–,–,–,–,> 64,–,> 64,7.4,2.1,50,2.1,2.3,> 41.7,–,–
CN(C)C(=O)c1c[nH]c2ccccc12,–,–,–,–,–,> 47,0.25,> 44,2.2,0.4,> 47,–,–,–,–,degraded at 24 h [2]: < 0.5%; logP [5]: 0.4; logD [7]: 1.1
CN(C)C(=O)Cc1ccc2cccc-2cc1,–,–,–,–,–,> 44,0.27,> 43,8.7,2.2,> 45,2.2,2.5,> 41.7,< 0.5,degraded at 168 h [12]: 12%; degraded at 72 h [13]: < 0.5%; degraded at 72 h [14]: 2%
O=C(Cn1ccccc1=O)Nc1cc2cccccc-2c1,–,–,–,–,–,4,< 0.23,2,3.7,1.7,2,1.7,2,> 41.7,< 0.5,degraded at 72 h [13]: < 0.5%; degraded at 72 h [14]: 3.5%; degraded at 168 h [15]: 85%
O=C(NCCO)c1ccc2ccc(C(=O)c3ccccc3)c-2cc1,> 50,> 50,> 50,> 50,> 50,14,< 0.23,4,1.8,2.2,6,2.2,2.3,–,< 0.5,degraded at 168 h [16]: < 0.5%
O=C(O)c1ccc2ccc(C(=O)c3ccccc3)c-2cc1,> 50,> 50,> 50,> 50,> 50,–,–,–,–,–,–,–,–,> 41.7,< 0.5,degraded at 168 h [17]: < 0.5%; pKa [18]: 3.2
c1cc2ccc(CN3CCCCC3)ccc-2c1,17,> 50,> 50,2.3,> 50,> 56,0.75,31,3.4,> 5.5,–,> 5.5,0.8,–,< 0.5,degraded at 168 h [19]: 3.5%
NC(=O)C1CCN(C(=O)c2ccc3cccccc2-3)CC1,> 50,> 50,> 50,> 50,> 50,> 71,< 0.23,> 58,0.5,0.6,> 57,–,–,–,–,logP [5]: 0.6; EC50 at 24 h [20]: > 400 µM; logD [7]: 1.2
COc1cccc(C(=O)c2ccc3ccc(C(=O)O)ccc2-3)c1,> 50,> 50,> 50,> 50,22,–,–,–,–,–,–,–,–,–,–,–
COCC(=O)Nc1cc2cccccc-2c1,> 50,> 50,> 50,22,> 50,–,–,–,–,–,–,–,–,–,–,EC50 at 24 h [20]: > 400 µM
O=C(O)c1c[nH]c2ccccc12,–,–,–,–,–,–,–,–,–,–,–,–,–,–,–,pKa [18]: 5.29
CN(C)C(=O)c1ccc2cccccc1-2,> 50,> 50,> 50,> 50,> 50,> 43,0.67,> 40,7.6,1.6,> 44,–,–,> 41.7,< 0.5,degraded at 24 h [2]: 100%; logP [5]: 1.6; EC50 at 24 h [20]: > 400 µM; logD [7]: 2.1; degraded at 168 h [21]: 3%; degraded at 72 h [13]: < 0.5%; degraded at 72 h [14]: < 0.5%
C=CC(=O)N1C[C@H](Nc2ncnc3[nH]ccc23)CC[C@@H]1C [RITLECITINIB],–,–,–,–,–,–,–,–,–,–,–,–,–,1.33,–,–
O=C(O)c1ccc2cccc-2cc1,–,–,–,–,–,–,–,–,–,–,–,–,–,> 41.7,< 0.5,degraded at 168 h [22]: < 0.5%; degraded at 72 h [13]: < 0.5%; degraded at 72 h [14]: 1.5%; pKa [18]: 3.5
O=C(Nc1cc2cccccc-2c1)c1cccnc1,–,–,–,–,–,43,0.71,2,4.8,1.3,3,2.4,1.3,–,–,–
O=C(NCCc1cnc[nH]1)C1=CC2C(C(=O)c3ccccc3)=CN=C2C=C1 (centres undefined),–,–,–,–,–,> 81,< 0.23,66,< 0.01,0.8,78,0.8,0.7,–,–,–
O=C(O)c1ccc2cccccc1-2,–,–,–,–,–,–,–,–,–,–,–,–,–,–,–,pKa [18]: 5.1
O=C(O)c1ccc2c(C(=O)c3ccccc3)cc(C(=O)c3ccccc3)c-2cc1,> 50,> 50,12,> 50,1.5,–,–,–,–,–,–,–,–,–,–,–
CN(C)C(=O)c1cn(C)c2ccccc12,–,–,–,–,–,> 51,0.55,> 51,6.7,1.3,> 51,–,–,–,–,degraded at 24 h [2]: < 0.5%; logP [5]: 1.3; logD [7]: 1.8
